Test results as given in ChEMBL document CHEMBL5344428, “Discovery, Crystallographic Studies, and Mechanistic Investigations of Novel Phenylalanine Derivatives Bearing a Quinazolin-4-one Scaffold as Potent HIV Capsid Modulators” (J Med Chem, 2023).

How the values were obtained:
[1] = Selectivity ratio of EC50 for antiviral activity against HIV1 IIIB infected in human MT4 cells to EC50 for antiviral activity against HIV2 ROD infected in human MT4 cells; assay type: toxicity, cell-based
Method in brief: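 Ratio is EC50 against HIV-1 IIIB divided by EC50 against HIV-2 ROD. Both EC50 values come from MTT-read protection of infected MT-4 cells.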

[2] = test system: Human immunodeficiency virus 1; assay: Antiviral activity against HIV1 IIIB infected in human MT4 cells assessed as reduction in virus induced cytopathic effect measured after 5 days by MTT assay; assay type: functional, organism-based; conditions: Human immunodeficiency virus 1, IIIB, MT4, 120 h
Method in brief: (§1)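 MT-4 cells were infected with HIV-1 IIIB or HIV-2 ROD, and cell viability was read by MTT. […] Each value was run in at least triplicate and averaged from at least three independent experiments.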

[3] = Cytotoxicity against human MT4 cells assessed as reduction in cell viability incubated for 5 days by MTT assay; assay type: toxicity, cell-based; conditions: MT4 cells, time 5 day
Method in brief: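 Uninfected MT-4 cells were exposed to compound, and viability was read by the MTT method. […] Each value was run in at least triplicate and averaged from at least three independent experiments.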

[4] = Selectivity index, ratio of CC50 for cytotoxicity against human MT4 cells to EC50 for antiviral activity against HIV1 IIIB infected in human MT4 cells; assay type: toxicity, cell-based; conditions: read-out: Ratio CC50/EC50
Method in brief: (§2)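 SI is CC50 divided by EC50. CC50 comes from MTT viability of uninfected MT-4 cells. EC50 comes from MTT-read protection of MT-4 cells infected with HIV-1 IIIB or HIV-2 ROD. Each value was run in at least triplicate.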

[5] = Selectivity index, ratio of CC50 for cytotoxicity against human MT4 cells to EC50 for antiviral activity against HIV2 ROD infected in human MT4 cells; assay type: toxicity, cell-based; conditions: read-out: Ratio CC50/EC50; method in brief: as §2
[6] = test system: Human immunodeficiency virus 2; assay: Antiviral activity against HIV2 ROD infected in human MT4 cells assessed as reduction in virus induced cytopathic effect measured after 5 days by MTT assay; assay type: functional, organism-based; conditions: Human immunodeficiency virus 2, ROD, MT4, 120 h; method in brief: as §1

| SMILES | Ratio EC50 [1] | EC50 [2] | CC50 at 120 h [3] | selectivity ratio [4] | selectivity ratio [5] | EC50 [6] |
| --- | --- | --- | --- | --- | --- | --- |
| COc1ccc(N(C)C(=O)[C@H](Cc2cc(F)cc(F)c2)NC(=O)CN(Cc2ccc(C#N)cc2)C(=O)Cc2ccc(B3OC(C)(C)C(C)(C)O3)cc2)cc1 | 1.09 | 17.7 µM | 52.4 µM | 3 | 3 | 16.2 µM |
| COc1ccc(-n2c(SCc3ncccn3)nnc2[C@H](Cc2ccccc2)NC(=O)Cc2c(C)[nH]c3ccccc23)cc1 | 0.24 | 1.81 µM | 106 µM | 58 | 14 | 7.43 µM |
| COc1ccc(N(C)C(=O)[C@H](Cc2ccccc2)NC(=O)Cn2ccc(NC(=O)c3ccc(C)cc3)cc2=O)cc1 | 1.25 | 25.6 µM | 58.3 µM | 2.28 | 2.85 | 20.5 µM |
| COc1ccc(-n2c(SCC(F)F)nnc2[C@H](Cc2ccccc2)NC(=O)Cc2c(C)[nH]c3ccccc23)cc1 | 0.35 | 2.54 µM | 24.4 µM | 10 | 3 | 7.33 µM |
| COc1ccc(-n2c([C@H](Cc3ccccc3)NC(=O)CN3CCN(S(=O)(=O)c4ccc(N)cc4)CC3)nc3ccccc3c2=O)cc1 | 4.27 | 0.64 µM | > 187 µM | > 291 | > 1250 | 0.15 µM |
| COc1ccc(N(C)C(=O)[C@H](Cc2cc(F)cc(F)c2)NC(=O)CN(C(=O)Cc2c(C)[nH]c3ccccc23)C2CC2)cc1 | 0.18 | 3.08 µM | 112 µM | 36 | 6 | 17.3 µM |
| COc1ccc(N(C)C(=O)[C@H](Cc2ccccc2)NC(=O)CN2CCN(C(=O)Cc3c[nH]c4ccc(F)cc34)CC2=O)cc1 | 4.83 | 21.8 µM | 90.1 µM | 4.13 | 19.9 | 4.52 µM |
| COc1ccc(-n2c([C@H](Cc3cc(F)cc(F)c3)NC(=O)CN3CCN(S(=O)(=O)c4ccc([N+](=O)[O-])cc4)CC3)nc3cc(Cl)ccc3c2=O)cc1 | 1.48 | 0.59 µM | > 163 µM | > 278 | > 403 | 0.4 µM |
| COC(=O)CSc1nnc([C@H](Cc2ccccc2)NC(=O)Cc2c(C)[nH]c3ccccc23)n1-c1ccc(OC)cc1 | 0.46 | 3.01 µM | 82.3 µM | 27 | 12 | 6.59 µM |
| COc1ccc(-n2c([C@H](Cc3cc(F)cc(F)c3)NC(=O)CN3CCN(S(=O)(=O)c4ccc(N)cc4)CC3)nc3cc(S(C)(=O)=O)ccc3c2=O)cc1 | 4.53 | 0.68 µM | > 160 µM | > 236 | > 1040 | 0.15 µM |
| COc1ccc(-n2c(SCc3ccc(S(N)(=O)=O)cc3)nnc2[C@H](Cc2ccccc2)NC(=O)Cc2c(C)[nH]c3ccccc23)cc1 | 0.72 | 2.47 µM | > 187 µM | > 76 | > 55 | 3.42 µM |
| COc1ccc(N(C)C(=O)[C@H](Cc2cc(F)cc(F)c2)NC(=O)CN2CCN(C(=O)c3ccc(NC(=O)C(F)(F)F)cc3)CC2=O)cc1 | 0.83 | 13.7 µM | 150 µM | 10.9 | 9.09 | 16.6 µM |
| COc1ccc(N(C)C(=O)[C@H](Cc2cc(F)cc(F)c2)NC(=O)CN(Cc2ccc(F)cc2)C(=O)Cc2ccc(B(O)O)cc2)cc1 | 0.64 | 4.33 µM | 18.9 µM | 4 | 3 | 6.8 µM |
| COc1ccc(N(C)C(=O)[C@H](Cc2ccccc2)NC(=O)Cn2ccc(NC(=O)c3ccc(F)cc3)cc2=O)cc1 | > 2.15 | > 34.8 µM | 34.8 µM | – | 2.15 | 16.2 µM |
| COc1ccc(N(C)C(=O)[C@H](Cc2cc(F)cc(F)c2)NC(=O)CN(Cc2ccc(F)cc2)C(=O)Cn2nc(C(F)(F)F)c3ccccc32)cc1 | 0.2 | 2.53 µM | 108 µM | 42 | 8 | 12.9 µM |
| COc1ccc(N(C)C(=O)[C@H](Cc2cc(F)cc(F)c2)NC(=O)CN2CCN(C(=O)Cc3c[nH]c4ccc(OC)cc34)CC2=O)cc1 | – | > 15.9 µM | 15.9 µM | < 1 | < 1 | > 15.9 µM |

| SMILES | Ratio EC50 [1] | EC50 [2] | CC50 at 120 h [3] | selectivity ratio [4] | selectivity ratio [5] | EC50 [6] |
| --- | --- | --- | --- | --- | --- | --- |
| COc1ccc(-n2c(SCC(N)=O)nnc2[C@H](Cc2ccccc2)NC(=O)Cc2c(C)[nH]c3ccccc23)cc1 | 0.24 | 0.88 µM | 118 µM | 135 | 32 | 3.74 µM |
| O=C(CN1CCN(S(=O)(=O)c2ccc([N+](=O)[O-])cc2)CC1)N[C@@H](Cc1ccccc1)c1nc2ccccc2c(=O)n1-c1ccc(S(=O)(=O)N2CCS(=O)(=O)CC2)cc1 | – | 12.6 µM | > 145 µM | > 11.5 | > 198 | 0.73 µM |
| COc1ccc(N(C)C(=O)[C@H](Cc2cc(F)cc(F)c2)NC(=O)CN2CCN(C(=O)Cc3c[nH]c4ccc(Br)cc34)CC2=O)cc1 | – | > 3.15 µM | 3.15 µM | < 1 | < 1 | > 3.15 µM |
| COc1ccc(N(C)C(=O)[C@H](Cc2cc(F)cc(F)c2)NC(=O)CN(Cc2ccccc2)C(=O)Cc2c(C)[nH]c3ccccc23)cc1 | 0.42 | 2.77 µM | 28.6 µM | 10 | 4 | 6.52 µM |
| COc1ccc(-n2c(S)nnc2[C@H](Cc2ccccc2)NC(=O)Cc2c(C)[nH]c3ccccc23)cc1 | 0.47 | 4.94 µM | 133 µM | 27 | 13 | 10.6 µM |
| COc1ccc(N(C)C(=O)[C@H](Cc2cc(F)cc(F)c2)NC(=O)CN2CCN(C(=O)c3ccc(NC(=O)C4CC4)cc3)CC2=O)cc1 | 0.95 | 14.4 µM | 88.6 µM | 6.17 | 5.87 | 15.1 µM |
| COc1ccc(-n2c(SCc3cncs3)nnc2[C@H](Cc2ccccc2)NC(=O)Cc2c(C)[nH]c3ccccc23)cc1 | 0.23 | 0.9 µM | 33.9 µM | 38 | 9 | 3.98 µM |
| COc1ccc(N(C)C(=O)[C@H](Cc2ccccc2)NC(=O)Cn2ccc(NC(=O)c3ccccc3F)cc2=O)cc1 | 2.26 | 17.9 µM | 81.4 µM | 4.55 | 10.3 | 7.92 µM |
| COc1ccc(N(C)C(=O)[C@H](Cc2cc(F)cc(F)c2)NC(=O)CN(Cc2ccc(C#N)cc2)C(=O)Cc2cccc3ccccc23)cc1 | 82.32 | > 189 µM | > 189 µM | – | > 82 | 2.3 µM |
| COc1ccc(-n2c([C@H](Cc3ccccc3)NC(=O)CN3CCN(S(=O)(=O)c4ccc([N+](=O)[O-])cc4)CC3)nc3cc(F)ccc3c2=O)cc1 | 3.55 | 1.99 µM | > 175 µM | > 88 | > 312 | 0.56 µM |
| COc1ccc(N(C)C(=O)[C@H](Cc2ccccc2)NC(=O)Cn2ccc(NC(=O)c3ccccc3)cc2=O)cc1 | 3.46 | 16.8 µM | 86.5 µM | 5.15 | 17.8 | 4.86 µM |
| COc1ccc(N(C)C(=O)[C@H](Cc2cc(F)cc(F)c2)NC(=O)CN(CC2CCCCC2)C(=O)Cn2nc(C(F)(F)F)cc2C)cc1 | 1.22 | 30.3 µM | 45.7 µM | 2 | 2 | 24.9 µM |
| Nc1ccc(S(=O)(=O)N2CCN(CC(=O)N[C@@H](Cc3ccccc3)c3nc4ccccc4c(=O)n3-c3ccc(S(=O)(=O)N4CCOCC4)cc3)CC2)cc1 | 1.5 | 0.15 µM | > 159 µM | > 1040 | > 1560 | 0.1 µM |
| COc1ccc(N(C)C(=O)[C@H](Cc2ccccc2)NC(=O)CN2CCN(C(=O)Cc3c(C)[nH]c4ccccc34)CC2=O)cc1 | 1.84 | 14.3 µM | 108 µM | 7.73 | 13.9 | 7.74 µM |
| COc1ccc(-n2c([C@H](Cc3ccccc3)NC(=O)CN3CCN(S(=O)(=O)c4ccc(N)cc4)CC3)nc3cc(S(C)(=O)=O)ccc3c2=O)cc1 | 10.97 | 3.84 µM | > 168 µM | > 43.7 | > 481 | 0.35 µM |
